Columns and labels:
Format in all cases: nucleic-acid assay
Nucleic Acid [1] = assay: Association constant for binding to AATT 28-mer AATT hairpin
How it was run: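 Fluorometric equilibrium titration at 20 °C in 50 mM Tris, 100 mM NaCl, pH 7.5. A fixed 0.7-1.6 nM dye in a silanized quartz cuvette was titrated with excess 28-mer T4-looped AATT hairpin (3.54 μM stock). The rise in fluorescence was fitted to the quadratic binding equation, with dilution taken into account. Above about 4 × 10^9 M^-1, dye concentration was an extra fitting parameter.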

Nucleic Acid [2] = assay: Association constant for binding to AATT duplex
How it was run: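 Fluorometric equilibrium titration at 20 °C in 50 mM Tris, 100 mM NaCl, pH 7.5. The fluorescence increase was fitted to the quadratic binding equation, with dilution corrected.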

Nucleic Acid [3] = assay: Kinetically Defined Association Constant for 28-mer AATT hairpin.
How it was run: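 Stopped-flow fluorescence at 20 °C, pH 7.5 (50 mM Tris, 0.1 M NaCl). 2 nM dye was mixed with excess 28-mer AATT hairpin, with excitation at 366 nm and emission through a 418 nm cutoff filter. Inverse time constants from monoexponential traces versus concentration gave kon. koff came from dissociation with excess poly[d(A-5BrU)]. Kkin = kon/koff.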

## CN1CCN(c2ccc3[nH]c(-c4ccc5[nH]c(-c6ccc(O)cc6)nc5c4)nc3c2)CC1
Nucleic Acid [1]
  Ka: 5.2e-08 M⁻¹
Nucleic Acid [2]
  Ka: 4.1e-08 M⁻¹
Nucleic Acid [3]
  Kkin: 5.9e-08 M⁻¹

— ChEMBL document CHEMBL1134542, “Experimental precedent for the need to involve the primary hydration layer of DNA in lead drug design” (J Med Chem, 2001)
